Reference: ChEMBL document CHEMBL4190349, “Synthesis and 2D-QSAR studies of neolignan-based diaryl-tetrahydrofuran and -furan analogues with remarkable activity against Trypanosoma cruzi and assessment of the trypanothione reductase activity” (Eur J Med Chem, 2017)
Active and inactive are the calls of the source. No cut-off for these calls is given here.

Experiments:
[1] = Cytotoxicity in C57BL/6 mouse spleen cells assessed as reduction in cell viability incubated for 24 hrs by propidium iodide staining based flow cytometry
Method in brief: (§1)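 Spleen cells from C57BL/6 mice, after red-cell lysis with Tris–NH4Cl, in RPMI with 5% FBS, seeded at 6.5×10^6/mL. Exposed 24 h at 37°C to 250 to 1.50 µM. Stained with 10 µg/mL propidium iodide and read by flow cytometry. 1% Tween 20 was the death control. Run in triplicate.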

[2] = Selectivity index, ratio of CC50 for cytotoxicity in C57BL/6 spleen cells to EC50 for Antitrypanosomal activity against Trypanosoma cruzi Tulahuen trypomastigotes; format: toxicity, cell-based; details: C57BL/6, mouse, read-out: Ratio CC50/EC50
[3] = test system: Trypanosoma cruzi; assay: Antitrypanosomal activity against Trypanosoma cruzi Tulahuen trypomastigotes expressing beta-galactosidase gene incubated for 4 days by beta-galactosidase mediated CPRG substrate hydrolysis assay; format: functional, organism-based; details: 96 h
Method in brief: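 Tulahuen lacZ (β-galactosidase-expressing) cell-derived trypomastigotes, 5×10^5 per well, exposed 4 days at 37°C to serial concentrations 500 to 3.75 µM. Then PBS with 0.5% Triton X-100 and 100 µM CPRG was added, followed by 4 h at 37°C. Absorbance at 570 nm reflects viability. Run in duplicate. EC50 comes from dose-response curves.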

[4] = Cytotoxicity in C57BL/6 mouse spleen cells assessed as reduction in cell viability up to 250 uM incubated for 24 hrs by propidium iodide staining based flow cytometry; method in brief: as §1
[5] = test system: Trypanosoma cruzi; assay: Antitrypanosomal activity against Trypanosoma cruzi Tulahuen amastigotes expressing beta-galactosidase gene infected in LLC-MK2 cells incubated for 4 days after 4 hrs post infection by beta-galactosidase mediated CPRG substrate hydrolysis assay; format: functional, organism-based; details: in the assay text read “24 hrs post infection” for “4 hrs post infection”
Method in brief: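 LLC-MK2 cells in phenol-red-free RPMI 1640 with 5% FBS, seeded at 2×10^4 cells/mL for 24 h. Infected with Tulahuen lacZ trypomastigotes (3:1 parasite:cell) at 37°C and washed at 4 h. Compounds (500 to 0.24 µM) added 24 h post-infection for 4 days at 37°C. After washing, Triton X-100/100 µM CPRG lysis, 4 h at 37°C, A570. Untreated infected wells were controls.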

[6] = test system: Trypanosoma cruzi; assay: Antitrypanosomal activity against Trypanosoma cruzi Y trypomastigotes; format: functional, organism-based
Method in brief: (§2)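 Y strain trypomastigotes plated at 1×10^6 parasites/mL and exposed to serial concentrations of 500 to 3.75 µM. After 24 h, parasites were removed and counted in a Neubauer chamber. EC50 comes from dose-response curves.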

[7] = molecular target: Trypanothione reductase (Trypanosoma cruzi) (UniProt P28593); assay: (§3) Inhibition of Trypanosoma cruzi trypanothione reductase expressed in Escherichia coli BL21 (DE3) pre-incubated for 30 mins using TS2 substrate in presence of NADPH by colorimetric microplate assay
Chain of Trypanothione reductase (Trypanosoma cruzi) (P28593 whole entry, looked up): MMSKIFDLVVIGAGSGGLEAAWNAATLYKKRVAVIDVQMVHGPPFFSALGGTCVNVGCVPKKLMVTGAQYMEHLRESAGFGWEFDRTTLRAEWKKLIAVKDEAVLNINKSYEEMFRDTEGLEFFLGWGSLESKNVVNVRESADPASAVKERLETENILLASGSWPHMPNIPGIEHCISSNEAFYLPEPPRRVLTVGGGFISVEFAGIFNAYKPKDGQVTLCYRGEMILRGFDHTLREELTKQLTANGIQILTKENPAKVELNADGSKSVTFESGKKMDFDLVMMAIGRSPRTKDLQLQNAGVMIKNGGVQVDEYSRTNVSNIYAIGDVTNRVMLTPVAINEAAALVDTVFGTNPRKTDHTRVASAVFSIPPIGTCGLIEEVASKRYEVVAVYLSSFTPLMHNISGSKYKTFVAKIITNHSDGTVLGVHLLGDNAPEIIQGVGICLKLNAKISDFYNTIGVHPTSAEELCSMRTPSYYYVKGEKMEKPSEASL
Method in brief: (§4)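 Recombinant T. cruzi TR expressed in E. coli BL21DE3 and affinity-purified. Assay: TcTR 5 m-unit, 40 mM HEPES pH 7.5, 0.15 mM NADPH, 1 mM EDTA, 1 µM TS2, compounds in DMSO (final 1% DMSO control). Pre-incubated 30 min at 27°C, then DTNB added, and A412 read every 5 min for 30 min.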

[8] = molecular target: Trypanothione reductase (Trypanosoma cruzi, UniProt P28593); assay: as §3; method in brief: as §4
Chain of Trypanothione reductase (P28593 whole entry): as the sequence (P28593 whole entry, looked up) above

[9] = test system: Trypanosoma cruzi; assay: Growth inhibition of Trypanosoma cruzi amastigotes at 20 ug/ml; format: functional; details: read-out: GI
[10] = test system: Trypanosoma cruzi; assay: Antitrypanosomal activity against Trypanosoma cruzi Y trypomastigotes assessed as induction of parasite lysis; format: functional, organism-based; method in brief: as §2
[11] = test system: Trypanosoma cruzi; assay: Antitrypanosomal activity against Trypanosoma cruzi; format: functional, organism-based

SMILES	EC50 [3]	IC50 [3]	Activity [4]	further results
O=C(CCC(=O)c1ccccc1)c1ccccc1	199 µM	199 µM		CC50 at 24 h [1]: 220 µM; selectivity ratio [2]: 1.1
COc1cc(C2CCC(c3ccccc3)O2)cc(OC)c1OC (stereo unspecified)	26.2 µM	26.2 µM	Non-Toxic	
COc1ccc(C(O)C#CC(O)c2ccccc2)cc1 (stereo unspecified)	14 µM	14 µM	Non-Toxic	
COc1cc(OC)cc(-c2ccc(-c3ccccc3)o2)c1	0.01 µM		Non-Toxic	EC50 [5]: 133 µM; EC50 [6]: 4.08 µM; inhibition [7]: inactive
OC(C#CC(O)c1ccccc1)c1ccccc1 (stereo unspecified)	18.7 µM	18.7 µM	Non-Toxic	
COc1ccc(-c2ccc(-c3ccccc3)o2)cc1	4.75 µM	4.75 µM	Non-Toxic	EC50 [5]: 127 µM; EC50 [6]: 19.2 µM; IC50 [8]: 7.4 µM
COc1cccc(C(O)CCC(O)c2ccccc2)c1 (stereo unspecified)	193 µM	193 µM	Non-Toxic	
c1ccc(C2CCC(c3ccccc3)O2)cc1 (stereo unspecified)	37.3 µM	37.3 µM	Non-Toxic	
COc1ccc(C2CCC(c3ccccc3)O2)cc1 (stereo unspecified)	9.07 µM	9.08 µM	Non-Toxic	
COc1ccc(C2CCC(c3ccccc3)O2)cc1OC (stereo unspecified)	24.6 µM	24.6 µM	Non-Toxic	
c1ccc(-c2ccc(-c3ccccc3)o2)cc1	21 µM	21 µM		CC50 at 24 h [1]: 194 µM; selectivity ratio [2]: 9.2
COc1ccc(-c2ccc(-c3ccccc3)o2)cc1OC	1.34 µM	1.34 µM	Non-Toxic	EC50 [5]: 126 µM; EC50 [6]: 32.6 µM; IC50 [8]: 19.2 µM
COc1ccc(-c2ccc(-c3ccc(OC)c(OC)c3)o2)cc1OC				inhibition of growth at 20 µg/mL [9]: 65%
COc1ccc(C(O)C#CC(O)c2ccccc2)cc1OC (stereo unspecified)	8.98 µM	8.97 µM	Non-Toxic	
COc1ccc([C@H]2O[C@@H](c3ccc(OC)c(OC)c3)[C@H](C)[C@H]2C)cc1OC [VERAGUENSIN]	2.67 µM			EC50 [10]: 2.3 µM
COc1cc(OC)cc(C(O)CCC(O)c2ccccc2)c1 (stereo unspecified)	67.6 µM	67.6 µM	Non-Toxic	
NS(=O)(=O)c1ccc(-c2ccco2)cc1				inhibition of growth at 20 µg/mL [9]: 70%
COc1ccc(C(O)CCC(O)c2ccccc2)c(OC)c1 (stereo unspecified)	19.9 µM	19.9 µM		CC50 at 24 h [1]: 236 µM; selectivity ratio [2]: 11.9
COc1ccc(C(=O)CCC(=O)c2ccccc2)cc1	15.9 µM	15.9 µM	Non-Toxic	
COc1cccc(C2CCC(c3ccccc3)O2)c1 (stereo unspecified)	2.29 µM	2.29 µM	Non-Toxic	EC50 [5]: 126 µM; EC50 [6]: 34.2 µM
COc1ccc(C2CCC(c3ccccc3)O2)c(OC)c1 (stereo unspecified)	0.75 µM	0.75 µM	Non-Toxic	EC50 [5]: 19.8 µM; EC50 [6]: 1.05 µM

SMILES	EC50 [3]	IC50 [3]	Activity [4]	further results
COc1ccc(C(=O)CCC(=O)c2ccccc2)cc1OC	36 µM	36 µM	Non-Toxic	
COc1cc(C(=O)CCC(=O)c2ccccc2)cc(OC)c1OC	36.9 µM	36.9 µM	Non-Toxic	
COc1cc(-c2ccc(-c3ccccc3)o2)cc(OC)c1OC	29.1 µM	29.1 µM	Non-Toxic	
OC(CCC(O)c1ccccc1)c1ccccc1 (stereo unspecified)	33.2 µM	33.2 µM		CC50 at 24 h [1]: 166 µM; selectivity ratio [2]: 5
COc1cc(OC)cc(C(O)C#CC(O)c2ccccc2)c1 (stereo unspecified)	4.98 µM	4.98 µM		CC50 at 24 h [1]: 78.6 µM; selectivity ratio [2]: 15.8
COc1cc([C@@H]2O[C@@H](c3cc(OC)c(OC)c(OC)c3)[C@H](C)[C@H]2C)cc(OC)c1OC [GRANDISIN]	28.6 µM			EC50 [10]: 3.7 µM
COc1ccc(C(=O)CCC(=O)c2ccccc2)c(OC)c1	7.79 µM	7.8 µM	Non-Toxic	EC50 [6]: 1.76 µM
COc1cc(OC)cc(C(=O)CCC(=O)c2ccccc2)c1	1.69 µM	1.69 µM	Non-Toxic	EC50 [6]: 15.9 µM
COc1cc(C(O)CCC(O)c2ccccc2)cc(OC)c1OC (stereo unspecified)	77.5 µM	77.4 µM		CC50 at 24 h [1]: 115 µM; selectivity ratio [2]: 1.5
COc1cccc(C(=O)CCC(=O)c2ccccc2)c1	18.3 µM	18.3 µM	Non-Toxic	
COc1ccc(C(O)CCC(O)c2ccccc2)cc1OC (stereo unspecified)	83.1 µM	83.2 µM	Non-Toxic	
COc1cc(OC)cc(C2CCC(c3ccccc3)O2)c1 (stereo unspecified)	12.1 µM	12.1 µM	Non-Toxic	
COc1cc([C@@H]2O[C@@H](c3cc(OC)c(OCc4ccccc4)c(OC)c3)C(CO)=C2C)cc(OC)c1OC				EC50 [11]: 1.5 µM
COc1cc(C(O)C#CC(O)c2ccccc2)cc(OC)c1OC (stereo unspecified)	4.88 µM	4.88 µM	Non-Toxic	EC50 [6]: 97.1 µM
COc1cccc(-c2ccc(-c3ccccc3)o2)c1	3.34 µM	3.34 µM	Non-Toxic	EC50 [5]: 126 µM; EC50 [6]: 34.2 µM; IC50 [8]: 8.9 µM
COc1cccc(C(O)C#CC(O)c2ccccc2)c1 (stereo unspecified)	39.1 µM	39.1 µM	Non-Toxic	
COc1ccc(C(O)CCC(O)c2ccccc2)cc1 (stereo unspecified)	68.1 µM	68.1 µM	Non-Toxic	
COc1ccc(-c2ccc(-c3ccccc3)o2)c(OC)c1	1.12 µM	1.12 µM	Non-Toxic	EC50 [5]: 19 µM; EC50 [6]: 35.9 µM; IC50 [8]: 17.7 µM
O=C(Cn1ccnc1[N+](=O)[O-])NCc1ccccc1 [BENZNIDAZOLE]	1.65 µM			EC50 [6]: 0.04 µM
COc1ccc(C(O)C#CC(O)c2ccccc2)c(OC)c1 (stereo unspecified)	37.9 µM	37.8 µM	Non-Toxic	
